The structures appear in SMILES notation. Activity calls are given as the source filed them.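 The calls were made as follows, unless noted: active = visual image review flags a hit and inhibition of aggregation exceeds 20%; inconclusive = visual hit but inhibition at or below 20%; inactive = no hit on visual image review.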

One may read the inhibition as the drop in the measured response relative to a control, in per cent.

Assay [1] is described as follows: inhibitors of TNFa-induced NFkB p65 translocation, primary screen, imaging, HUVEC, MLSMR starter and 10KST1 sets (AID 438;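 active = inhibition above 20% together with a positive visual image hit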;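 also: compound added about 3h40 before a 20 min TNFalpha stimulation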;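 as to inhibition: signal is the nuclear over cytoplasmic p65 intensity ratio per well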). To be noted: HUVEC TNFa-induced p65 nuclear translocation; cell count: measured here: nuclei count (cytotoxicity indicator), at 2.08 µM; inhibition: at 2 µM, stronger effect = higher value, 0% TNFa-plus-vehicle, 100% no-TNFa wells.
Assay [2] in a line: reduction of polyQ htt aggregates in cells – imaging, exon1htt(103Q)mCFP cells, high-content imaging, primary screen (AID 483).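 Also: compound exposure lasted 3 days before fixation.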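 As to nuclei count: percent of the per-plate median nuclei count of sample wells.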 To be noted: exon1htt(103Q)mCFP cell line, aggregate imaging, at 2 µM; inhibition of aggregation: stronger effect = higher value; nuclei count: measured here: cell count, toxicity.
Assay [3] in a line: endothelial E-selectin expression blockers – imaging, HUVEC, immunofluorescence, MLSMR starter and 10KST1 sets, primary screen (AID 487;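 active = visually confirmed hit in the image check and inhibition above 20%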;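 as to inhibition: signal is fraction of cell area covered by stained E-selectin grains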;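 as to nuclei count: 100% = median nuclei count of all wells on the same plate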). The conditions noted are these: HUVEC TNFalpha-induced E-selectin immunofluorescence imaging, at 2 µM; inhibition: stronger effect = higher value; nuclei count: measured here: cell number, toxicity.
Assay [4] deals with Voltage-gated potassium channel subunit beta-2 (Rattus norvegicus) (UniProt P62483). The experiment in a line: inhibitors of rat Kvbeta2 reductase activity – biochemical, NADPH fluorescence, primary screen (AID 622;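 active = fluorescence slope higher than the sample average by over 3 SD, cut at about -0.22 in these data, passing the limit was not always enough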;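 also: slope of raw intensity against log time taken from 70 to 1610 s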). The conditions noted are these: recombinant KvBeta, 4-cyanobenzaldehyde reduction, at 10 µM, stronger effect = higher value.
Voltage-gated potassium channel subunit beta-2 (Rattus norvegicus), sequence (P62483 whole entry, looked up): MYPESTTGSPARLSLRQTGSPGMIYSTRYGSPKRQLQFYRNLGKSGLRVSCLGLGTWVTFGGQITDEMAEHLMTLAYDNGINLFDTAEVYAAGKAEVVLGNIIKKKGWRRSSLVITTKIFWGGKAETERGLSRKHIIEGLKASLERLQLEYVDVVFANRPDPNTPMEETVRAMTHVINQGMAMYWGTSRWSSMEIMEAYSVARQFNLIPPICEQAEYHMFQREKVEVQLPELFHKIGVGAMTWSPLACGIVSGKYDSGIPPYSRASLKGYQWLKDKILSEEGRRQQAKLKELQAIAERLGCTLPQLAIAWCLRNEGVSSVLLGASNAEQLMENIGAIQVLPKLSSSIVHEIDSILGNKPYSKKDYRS
Assay [5] shares this target. The experiment in a line: enhancers of rat Kvbeta2 NADPH turnover – biochemical, NADPH fluorescence, primary screen (AID 623;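 active = NADPH fluorescence slope more negative than the mean of all samples by about 3 SD, 99.7% confidence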;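 also: fluorescence intensity change per second fitted from 20 to 320 s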). The conditions noted are these: Recombinant KvBeta, NADPH fluorescence decrease slope, 10 min; at 10 µM; stronger effect = lower value.
In assay [6] the target is Muscarinic acetylcholine receptor M4 (Homo sapiens) (UniProt P08173). Kind of assay: M4-linked GIRK flux change, two-sided – cell-based, HEK293 M4/GIRK, thallium flux, BTC-AM, M4 allosteric agonist project, primary screen (AID 625;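 active = fluorescence slope after compound addition differing from the mean of all tested samples at 99.7% confidence, mostly higher but some lower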;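 also: thallium influx through GIRK channels coupled to M4 in HEK293 cells with BTC-AM dye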). To be noted: at 10 µM, actives lie on both sides. The essentials: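 Material: HEK293 cells with M4 receptor and GIRK channels; Times: cells overnight at 37 °C, BTC-AM loading 1 h, reads 2 min total; Technique: kinetic BTC-AM fluorescence sampled at 1 Hz, 10 s pre-addition baseline; Read-out basis: slope over 15–24 s of trace normalized to starting intensity; Controls: carbachol positive, DMSO negative.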
Muscarinic acetylcholine receptor M4 (Homo sapiens), sequence (P08173 whole entry, looked up): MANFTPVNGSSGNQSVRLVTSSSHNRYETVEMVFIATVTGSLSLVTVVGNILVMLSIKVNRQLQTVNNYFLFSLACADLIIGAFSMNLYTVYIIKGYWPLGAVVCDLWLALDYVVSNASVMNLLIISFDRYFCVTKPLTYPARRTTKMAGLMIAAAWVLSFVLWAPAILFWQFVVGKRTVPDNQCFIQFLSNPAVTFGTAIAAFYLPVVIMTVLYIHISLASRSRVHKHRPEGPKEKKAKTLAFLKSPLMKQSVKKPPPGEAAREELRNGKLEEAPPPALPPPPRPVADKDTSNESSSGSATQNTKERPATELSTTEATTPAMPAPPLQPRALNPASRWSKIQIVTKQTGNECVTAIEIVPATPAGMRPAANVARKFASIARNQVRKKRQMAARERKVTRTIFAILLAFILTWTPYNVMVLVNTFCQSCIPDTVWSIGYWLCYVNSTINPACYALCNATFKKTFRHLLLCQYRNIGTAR

A short description of assay [7]: blockers of RIG-like receptor reporter activation – cell-based, Sendai virus stimulus, luciferase, 10K MLSCN set, TLR/RLR signaling modifier project, primary screen (AID 602276;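 active = inhibition at or above 50% at 10 µM; inactive = inhibition below 50%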;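 also: firefly luciferase from ISG56 promoter only with Renilla not read in this screen; 0% = Sendai virus plus DMSO and 100% = medium plus DMSO without virus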). To be noted: HEK293 RL24 IRF3 luciferase reporter, at 10 µM, stronger effect = higher value.
Assay [8] can be described thus: TLR3 IRF3 reporter activation blockers – cell-based, poly I:C stimulus, luciferase, 10K MLSCN set, primary screen (AID 602277;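 active = inhibition of the reporter signal at or above 50%; inactive = inhibition below 50%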). To be noted: HEK293-TLR3 RL24 IRF3 luciferase reporter, at 10 µM, stronger effect = higher value.

In the case of `CCOC(=O)c1ccc(Oc2nc(NC)nc(OC)n2)cc1`, the cell count in assay [1] came out at 635. For the same compound, the inhibition is 6.8% (inactive) in assay [1], -41.5% (inactive) in assay [3], -7.27% (inactive) in assay [7] and 18.3% (inactive) in assay [8]. Also, the inhibition of aggregation in assay [2] is -13.2% (inactive). The nuclei count stood at 98.2% in assay [2] and 110% in assay [3]. Moreover, the figures for the fluorescence slope in assay [4] and in assay [6] were -0.295 (inactive) and 0.00677 (inactive), respectively. Besides, in assay [5], the NADPH fluorescence slope was -1.6e-06 (inactive).
Turning to `O=C(O)c1cc2c([nH]c1=O)CCCC2`, in assay [1], the cell count was found to be 661. In addition, the inhibition in assay [1] is -18.4% (inactive); in assay [3], -0.2% (inactive); in assay [7], 13.7% (inactive); in assay [8], 24.4% (inactive). Besides, the inhibition of aggregation in assay [2] was 24.5% (inactive). For the same compound, the nuclei count was determined as 96.3% in assay [2] and 100% in assay [3]. Besides, the fluorescence slope in assay [4] is -0.585 (inactive); in assay [6], 0.00466 (inactive). Moreover, the NADPH fluorescence slope in assay [5] was 2.3e-05 (inactive).
For `O=C(NC1CCCCC1)C1CC(O)CN1C(=O)OCc1ccccc1` (centres undefined), in assay [1], the cell count came out at 819. Besides, the inhibition is -4.1% (inactive) in assay [1], -56.4% (inactive) in assay [3], 2.76% (inactive) in assay [7] and 14.7% (inactive) in assay [8]. Besides, the inhibition of aggregation in assay [2] was 26.1% (inactive). Also, the results for the nuclei count in assay [2] and in assay [3] were 104% and 98%, respectively. The fluorescence slope in assay [4] was -0.564 (inactive); in assay [6], 0.00452 (inactive). Moreover, in assay [5], the NADPH fluorescence slope is -7.5e-06 (inactive).
For the compound `CCOC(=O)C1=C(CN2CCOCC2)NC(=O)NC1c1cc(C)ccc1C` (centres undefined), the cell count in assay [1] amounted to 492. Besides, the inhibition was -3% (inactive) in assay [1], -30.8% (inactive) in assay [3], 15.4% (inactive) in assay [7] and 7.78% (inactive) in assay [8]. Further, the inhibition of aggregation in assay [2] was -1.1% (inactive). In addition, the nuclei count came to 117% in assay [2] and 108% in assay [3]. The fluorescence slope was -0.205 (inactive) in assay [4] and 0.00619 (inactive) in assay [6]. For the same compound, the NADPH fluorescence slope in assay [5] was -1.6e-05 (inactive).
For `COc1ccc(-n2c(SCCC(=O)O)nnc2-c2ccncc2)cc1`, in assay [1], the cell count worked out at 359. The inhibition is -6.2% (inactive) in assay [1], -27.4% (inactive) in assay [3], 18% (inactive) in assay [7] and 36.6% (inactive) in assay [8]. Besides, the inhibition of aggregation in assay [2] was -2.3% (inactive). Further, the nuclei count worked out at 98.2% in assay [2] and 127% in assay [3]. The fluorescence slope is -0.56 (inactive) in assay [4] and 0.00569 (inactive) in assay [6]. In addition, the NADPH fluorescence slope in assay [5] was 4e-06 (inactive).
Consider `COc1ccccc1-c1c(C)nn2c(N3CCC4(CC3)OCCO4)cc(C)nc12`, for which the cell count in assay [1] was determined as 540. Also, the inhibition in assay [1] is -2.1% (inactive); in assay [3] it was -42.2% (inactive); in assay [7] it was 13.5% (inactive); in assay [8], 12.2% (inactive). The inhibition of aggregation in assay [2] is -9.7% (inactive). In addition, the nuclei count in assay [2] came to 91.2%; in assay [3], 111%. Further, the fluorescence slope in assay [4] was -0.545 (inactive); in assay [6], 0.00547 (inactive). The NADPH fluorescence slope in assay [5] was -4.6e-05 (inactive).
As for `CN(CC(=O)N1CCN(C2CCCCC2)CC1)S(=O)(=O)c1cccc2nsnc12`, the cell count in assay [1] came to 367. Also, the inhibition in assay [1] was 0.8% (inactive); in assay [3], 36% (inactive); in assay [7], 13% (inactive); in assay [8], 28.3% (inactive). The inhibition of aggregation in assay [2] was -4.6% (inactive). Further, the values for the nuclei count in assay [2] and in assay [3] were 102% and 94.6%, respectively. The fluorescence slope was -0.379 (inactive) in assay [4] and 0.00544 (inactive) in assay [6]. For the same compound, in assay [5], the NADPH fluorescence slope is 8e-05 (inactive).
Consider `CS(=O)(=O)N1CCc2cc(C(=O)N3CCCCC3)ccc21`, for which, in assay [1], the cell count stood at 493. The inhibition in assay [1] was 6.1% (inactive); in assay [3], -8.3% (inactive); in assay [7], 17.7% (inactive); in assay [8] it was 18.6% (inactive). Also, the inhibition of aggregation in assay [2] was 0.6% (inactive). The nuclei count in assay [2] was 100%; in assay [3], 83.3%. Moreover, the results for the fluorescence slope in assay [4] and in assay [6] were -0.494 (inactive) and 0.00629 (inactive), respectively. Besides, the NADPH fluorescence slope in assay [5] is 5.6e-05 (inactive).
As to `Cc1ccc(-c2nnc(-c3ccc(Br)cc3)o2)o1`, the cell count in assay [1] is 454. Besides, the inhibition in assay [1] was 0.5% (inactive); in assay [3], -31.4% (inactive); in assay [7], -38.9% (inactive); in assay [8], -108% (inactive). Further, in assay [2], the inhibition of aggregation was -10.6% (inactive). Further, the values for the nuclei count in assay [2] and in assay [3] were 116% and 102%, respectively. Also, the fluorescence slope in assay [4] is -0.389 (inactive); in assay [6], 0.00923 (inactive). In addition, in assay [5], the NADPH fluorescence slope is -3e-05 (inactive).
On to `CCC(C)n1[nH]c(=O)c2c(C)cc(C)nc21` (centres undefined), for which the cell count in assay [1] was 405. Besides, the inhibition in assay [1] was 1.8% (inactive); in assay [3] it was -50.1% (inactive); in assay [7] it was 6.37% (inactive); in assay [8] it was 15.3% (inactive). The inhibition of aggregation in assay [2] was 2.2% (inactive). Further, the nuclei count in assay [2] worked out at 101%; in assay [3], 108%. The fluorescence slope in assay [4] is -0.565 (inactive); in assay [6], 0.00534 (inactive). Moreover, the NADPH fluorescence slope in assay [5] is -5.9e-05 (inactive).
For the compound `CC1(C)Cc2nc3oc4c(N(CCO)Cc5ccccc5)ncnc4c3cc2CO1`, the cell count in assay [1] was found to be 558. Also, the inhibition in assay [1] is 6.7% (inactive); in assay [3], -29.7% (inactive); in assay [7], -1.42% (inactive); in assay [8], 5.17% (inactive). Besides, the inhibition of aggregation in assay [2] was -1.1% (inactive). The nuclei count in assay [2] was 101%; in assay [3] it was 122%. In addition, the figures for the fluorescence slope in assay [4] and in assay [6] were -0.27 (inactive) and 0.0057 (inactive), respectively. In addition, the NADPH fluorescence slope in assay [5] is -1.6e-05 (inactive).
In the case of `CCCCOc1ccc(-c2nnn(CC(=O)Nc3ncc(CC(=O)OCC)s3)n2)cc1`, in assay [1], the cell count came to 613. The inhibition in assay [1] is 36.4% (active); in assay [3], -79% (inactive); in assay [7] it was 13.5% (inactive); in assay [8] it was 23.8% (inactive). The inhibition of aggregation in assay [2] was 18.6% (inactive). Also, the nuclei count in assay [2] is 108%; in assay [3] it was 79.4%. Also, the fluorescence slope is -0.4 (inactive) in assay [4] and 0.00855 (inactive) in assay [6]. The NADPH fluorescence slope in assay [5] is 6.8e-06 (inactive).
Take `O=C1c2ccccc2-c2nc3ncnn3c(-c3ccccc3)c21`: the cell count in assay [1] stood at 377. The inhibition in assay [1] is -7.8% (inactive); in assay [3], -6.8% (inactive); in assay [7], -11.4% (inactive); in assay [8] it was 1.41% (inactive). In addition, the inhibition of aggregation in assay [2] is -4.5% (inactive). Further, the results for the nuclei count in assay [2] and in assay [3] were 83.8% and 107%, respectively. In addition, the figures for the fluorescence slope in assay [4] and in assay [6] were -0.432 (inactive) and 0.00449 (inactive), respectively. Besides, in assay [5], the NADPH fluorescence slope is -0.000383 (inactive).
With `CC(C)(C)OC(=O)N1CC(O)CC1C(=O)OCC(=O)c1ccc(Cl)cc1` (centres undefined), in assay [1], the cell count came out at 445. The inhibition was -7.4% (inactive) in assay [1], -22.9% (inactive) in assay [3], 8.08% (inactive) in assay [7] and 19.4% (inactive) in assay [8]. The inhibition of aggregation in assay [2] was 22.1% (inactive). Moreover, the nuclei count was 105% in assay [2] and 103% in assay [3]. For the same compound, the fluorescence slope in assay [4] is -0.316 (inactive); in assay [6] it was 0.00558 (inactive). In assay [5], the NADPH fluorescence slope was -6e-05 (inactive).

These data come from PubChem BioAssay.
